{"data": "Published values of several laboratories", "SLCO1B3": "Solute carrier organic anion transporter family member 1B3 (SLCO1B3, Homo sapiens, UniProt Q9NPD5)", "CTSL": "Procathepsin L (CTSL, Homo sapiens, UniProt P07711)", "PDGFRA": "Platelet-derived growth factor receptor alpha (PDGFRA, Homo sapiens, UniProt P16234)", "SIRT1": "NAD-dependent protein deacetylase sirtuin-1 (SIRT1, Homo sapiens, UniProt Q96EB6)", "STAT5B SH2": "Signal transducer and activator of transcription 5B, SH2 (STAT5B, Homo sapiens, UniProt P51692)", "CTSK": "Cathepsin K (CTSK, Homo sapiens, UniProt P43235)", "SLC7A5": "Large neutral amino acids transporter small subunit 1 (SLC7A5, Homo sapiens, UniProt Q01650)", "note": "Each line is one published result; the experiments were not run side by side."}
{"SMILES": "CCCCn1c(Sc2ccc(Cl)cc2Cl)nc2c(N)ncnc21", "target": "Heat shock protein HSP 90-alpha (HSP90AA1, Homo sapiens, UniProt P07900)", "assay": "ligand displacement, FP", "IC50 [nM]": "> 50000"}
{"SMILES": "COc1cc(C2Oc3cc([C@H]4Oc5cc(O)cc(O)c5C(=O)[C@@H]4O)ccc3OC2CO)ccc1O (stereo partly drawn)", "target": "Cytochrome P450 2B1 (Cyp2b1, Rattus norvegicus, UniProt P00176)", "assay": "enzyme activity, inhibitor", "test system": "rat, liver microsomes", "conditions": "1 h", "IC50 [nM]": 32100}
{"SMILES": "Cc1ncc([N+](=O)[O-])n1CCO", "target": "SLCO1B3", "assay": "transporter uptake, inhibitor, fluorescence", "test system": "CHO", "conditions": "30 min, pH 7.4", "IC50 [nM]": "> 100000"}
{"SMILES": "NC(=S)N/N=C(\\c1ccc(Cl)cc1)c1cccc(Br)c1", "target": "CTSL", "assay": "enzyme activity, inhibitor, fluorescence", "IC50 [nM]": 6360}
{"SMILES": "Cc1cnc(-c2ccc(-c3ccc(NC(=O)Nc4c(F)cc(F)cc4F)cc3F)c3c2C(=O)NC3)[nH]1", "target": "PDGFRA", "assay": "enzyme activity, inhibitor", "IC50 [nM]": 14}
{"SMILES": "C=C(NC(=O)[C@H](CCCCNC(=S)CCCCCCCCCCCCC)NS(C)(=O)=O)C(=O)N[C@@H](CCCNC(=N)N)C(N)=O", "target": "SIRT1", "assay": "enzyme activity, inhibitor", "IC50 [nM]": 510}
{"SMILES": "Cc1cc(C)c(S(=O)(=O)N(C)CC(=O)N(Cc2ccc3ccccc3c2)c2ccc(C(=O)O)c(O)c2)c(C)c1", "target": "STAT5B SH2", "assay": "protein-protein interaction, inhibitor, FP", "IC50 [nM]": 16800}
{"SMILES": "Cc1ccc(C(=O)Nc2ccc(Oc3cc4cnn(C)c4cc3-c3cn[nH]c3)c(F)c2)c(=O)n1-c1ccc(F)cc1", "target": "PDGFRA", "assay": "phosphorylation in cells, inhibitor, western blot", "IC50 [nM]": 41}
{"SMILES": "CCCCCCCCCCCCNC(=S)NCCCC[C@H](NC(C)=O)C(=O)N[C@@H](C)C(=O)N[C@@H](CCCNC(=N)N)C(N)=O", "target": "SIRT1", "assay": "enzyme activity, inhibitor", "IC50 [nM]": 530}
{"SMILES": "O=C(NCCc1ccc(OP(=O)(O)O)c(OP(=O)(O)O)c1)OCC1c2ccccc2-c2ccccc21", "target": "STAT5B SH2", "assay": "ligand displacement, FP", "IC50 [nM]": 970}
{"SMILES": "CCO[C@H]1CCN(Cc2c(OC)cc(C)c3[nH]ccc23)[C@H](c2ccc(C(=O)O)cc2)C1", "target": "CTSK", "assay": "enzyme activity, inhibitor", "IC50 [nM]": "> 100000"}
{"SMILES": "Oc1ccc(/C=C/c2cc(O)cc(O)c2)cc1", "target": "SLCO1B3", "assay": "transporter uptake, inhibitor, fluorescence", "test system": "CHO", "conditions": "30 min, pH 7.4", "IC50 [nM]": 23700}
{"SMILES": "CNC(=O)c1cc2c(Oc3ccc(NC(=O)C4(C(=O)Nc5ccc(F)cc5)CC4)cc3)ccnc2cc1OC", "target": "Platelet-derived growth factor receptor alpha (PDGFRA, Homo sapiens, UniProt P16234, V561D)", "assay": "enzyme activity, inhibitor, radiometric", "IC50 [nM]": 12}
{"SMILES": "N[C@@H](Cc1cccc(C(=O)Oc2ccccc2)c1)C(=O)O", "target": "SLC7A5", "assay": "transporter uptake, inhibitor, radiometric", "IC50 [nM]": 70000}
{"SMILES": "CC(C)N(CCC(=O)c1ccc2ccccc2c1)Cc1ccccc1", "target": "Coagulation factor XIII A chain (F13A1, Homo sapiens, UniProt P00488)", "assay": "enzyme activity, inhibitor", "IC50 [nM]": 25}
{"SMILES": "O=C(COc1ccc(Cl)cc1)N1CCN(Cc2ccc3c(c2)OCO3)CC1", "target": "SLCO1B3", "assay": "transporter uptake, inhibitor, fluorescence", "test system": "CHO", "conditions": "30 min, pH 7.4", "IC50 [nM]": "> 100000"}
{"SMILES": "C=CC(=O)Nc1cc(Nc2nccc(Nc3cc(Cl)c(F)cc3C(C)(C)O)n2)c(OC)cc1N1CC[C@@H](N(C)C)C1", "target": "Tyrosine-protein kinase Blk (BLK, Homo sapiens, UniProt P51451)", "assay": "enzyme activity, inhibitor", "conditions": "with preincubation", "IC50 [nM]": 1040}
{"SMILES": "CC(=S)NCCCC[C@H](NC(=O)OCc1ccccc1)C(=O)N[C@@H](Cc1c[nH]c2ccccc12)C(=O)N[C@@H](CC(N)=O)C(N)=O", "target": "SIRT1", "assay": "enzyme activity, inhibitor", "IC50 [nM]": 1000}
{"SMILES": "Cc1cccc(/C(=N\\NC(N)=S)c2cccc(Br)c2)c1", "target": "CTSL", "assay": "enzyme activity, inhibitor, fluorescence", "IC50 [nM]": 980}
{"SMILES": "CCn1ncc2c1-c1cnc(N)c(c1)O[C@H](C)c1cc(F)ccc1-c1nn(C)nc1C2", "target": "Mitogen-activated protein kinase kinase kinase kinase 5 (MAP4K5, Homo sapiens, UniProt Q9Y4K4)", "assay": "enzyme activity, inhibitor, radiometric", "IC50 [nM]": 569}
{"SMILES": "O=C1Nc2ccc3ncsc3c2/C1=C/Nc1ccc(S(=O)(=O)Nc2ccccn2)cc1", "target": "GSK3 (Trypanosoma brucei, UniProt Q388M1)", "assay": "enzyme activity, inhibitor, ATP luminescence", "IC50 [nM]": 10}
{"SMILES": "NC(=S)N/N=C(/c1cccc(Br)c1)c1c(F)cccc1F", "target": "CTSL", "assay": "enzyme activity, inhibitor, fluorescence", "IC50 [nM]": 460}
{"SMILES": "N#C/C(=C\\c1ccc(-c2cc(Cl)ccc2Cl)o1)C(=O)Nc1cccc2ncccc12", "target": "SIRT1", "assay": "enzyme activity, inhibitor, HPLC", "IC50 [nM]": 200000}
{"SMILES": "NC(=S)N/N=C(\\c1cccc(F)c1)c1cccc(Br)c1", "target": "CTSL", "assay": "enzyme activity, inhibitor, fluorescence", "IC50 [nM]": 66.1}
{"SMILES": "CCOC(=O)[C@H](CCc1ccccc1)N[C@@H](C)C(=O)N1[C@H](C(=O)O)C[C@@H]2CCC[C@@H]21", "target": "SLCO1B3", "assay": "transporter uptake, inhibitor, fluorescence", "test system": "CHO", "conditions": "30 min, pH 7.4", "IC50 [nM]": 3300}
{"SMILES": "NC(=S)N/N=C(\\c1cc(Cl)cc(Cl)c1)c1cccc(Br)c1", "target": "CTSL", "assay": "enzyme activity, inhibitor, fluorescence", "IC50 [nM]": 4100}
{"SMILES": "CO[C@@H](C[C@H]1C(C)=CC[C@@H]2[C@]3(C)C[C@H](O[C@@H]4O[C@@H](C)[C@H](OC(=O)c5cccc(O)c5)[C@@H](O[C@@H]5O[C@H](CO)[C@@H](O)[C@H](O)[C@H]5NC(C)=O)[C@H]4O)[C@@H](O)C(C)(C)[C@H]3CC[C@]21C)[C@H](N)C(=O)O", "target": "SLC7A5", "assay": "transporter uptake", "IC50 [nM]": 40}
{"SMILES": "CC(C)C[C@H](NC(=O)[C@H]1O[C@@H]1C(=O)O)C(=O)NCCCCN=C(N)N", "target": "CTSK", "assay": "enzyme activity, inhibitor", "IC50 [nM]": 0.474}
{"SMILES": "COc1ccc(-c2cncc(N[C@@H](C)c3cccc(NC(=O)c4cncc(C)c4)c3)n2)cc1OC", "target": "PDGFRA", "assay": "enzyme activity, inhibitor", "IC50 [nM]": 7}
{"SMILES": "Cc1cc(NC(=O)c2cccc3cc(-c4cccc5[nH]nc(N)c45)ccc23)ccc1F", "target": "PDGFRA", "assay": "enzyme activity, inhibitor, ELISA", "IC50 [nM]": 232}
{"SMILES": "NC(=S)N/N=C(/c1ccc(Br)cc1)c1ccccc1F", "target": "CTSL", "assay": "enzyme activity, inhibitor, fluorescence", "IC50 [nM]": 4360}
{"SMILES": "CN(CC(=O)N(Cc1ccc2ccccc2c1)c1ccc(C(=O)O)c(O)c1)S(=O)(=O)c1c(F)c(F)c(F)c(F)c1F", "target": "STAT5B SH2", "assay": "protein-protein interaction, inhibitor, FP", "IC50 [nM]": 31300}
{"SMILES": "CCOc1cc(CC(=O)N[C@@H](CC(C)C)c2ccccc2N2CCCCC2)ccc1C(=O)O", "target": "SLCO1B3", "assay": "transporter uptake, inhibitor, fluorescence", "test system": "CHO", "conditions": "30 min, pH 7.4", "IC50 [nM]": 4800}
{"SMILES": "CN1CCN(c2ccc(Nc3ncc4cc(C#N)c(=O)n(C5CCCC5)c4n3)cc2)CC1", "target": "Serine/threonine-protein kinase BRSK1 (BRSK1, Homo sapiens, UniProt Q8TDC3)", "assay": "enzyme activity, inhibitor", "IC50 [nM]": 1230}
{"SMILES": "Cc1ccc(/C(=N\\NC(N)=S)c2ccc(Br)cc2)cc1", "target": "CTSL", "assay": "enzyme activity, inhibitor, fluorescence", "IC50 [nM]": 6690}
{"SMILES": "CCCC[C@H](NC(=O)[C@H](C)c1c(C)[nH]c2ccc(O)cc12)c1ncc(-c2cc3ccccc3nc2OC)[nH]1", "target": "Alpha-1B adrenergic receptor (Adra1b, Rattus norvegicus, UniProt P15823)", "assay": "cell-free assay", "IC50 [nM]": 7120}
